SR-BI DiI-HDL act – activators of SR-BI mediated DiI-HDL uptake, primary screen, ldlA[mSR-BI] CHO cells, DiI fluorescence | activation, % at 12.5 µM | 320,000 compounds, 0.096% hits | 3 h; 100 = double the neutral-control signal;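 active = mean replicate activation of at least 60% and every replicate at or above 60%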
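System: LDL receptor-deficient CHO ldlA cells overexpressing murine SR-BI | Timing: 3 h uptake period with compound, 37 °C | Medium: HEPES-buffered (25 mM, pH 7.4) F12 plus 0.5% BSA | Dosing: Single-point compound dose | Signal: Bottom-read fluorescence, 550/595 nm | Read-out: Retained DiI signal reflecting DiI-HDL uptake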
CR mimetic SO – reduction of superoxide in aged yeast, primary screen, HTS. S. cerevisiae aged cells, superoxide DHE fluorescence; hits give low values. superoxide response (% of plate mean), % at 10 µM. 330,000 compounds, 0.18% hits;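 active = superoxide response under a set limit, about three screen SD below normal, cut at about 65% in these data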;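 also: yeast aged for seven days with compound at 30 °C before DHE staining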
Hep lipid drop – inhibitors of hepatocyte lipid droplet formation, primary screen, imaging, high-throughput imaging, BODIPY stain; AML12 mouse hepatocytes, oleate lipid droplets; inhibition, % at 6.5 µM; 240,000 compounds, 0.4% hits;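 active = lipid droplet intensity inhibited by at least 50%, with more than 500 cells counted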
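System: AML12 hepatocytes (mouse). Probe or stimulus: oleic acid at 100 µM to induce lipid droplet formation. Times: overnight treatment with compound plus oleate. Detection: Image-based BODIPY and DAPI two-channel analysis. Evaluation: percent inhibition of filter-corrected integrated lipid droplet intensity per well.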
AHR act – AHR activators, primary screen, cell-based, luminescence, luciferase reporter, human | Aryl hydrocarbon receptor (Homo sapiens), P35869 | AHR-responsive luciferase reporter cells | activation, % at 5 µM | 320,000 compounds, 2.5% hits | AID 2796, 2010; in the data active = activation above about 47%
SMARCA2 act – SMARCA2 (BRM) function activators, primary screen, cell-based, luminescence, high throughput | 370,000 compounds, 1% hits | activation, % at 9.1 µM | MG213 cells, MMTV-luciferase reporter, dexamethasone, overnight | AID 652017, 2013; in the data active = activation above about 7.8%
SR-BI DiI inh – inhibitors of SR-BI mediated HDL lipid uptake, primary screen, ldlA[mSR-BI] cells, fluorescence, single point; Scavenger receptor class B member 1 (Mus musculus), Q61009; ldlA[mSR-BI] CHO cells, DiI-HDL uptake fluorescence, 3 h; inhibition, % at 12.5 µM; 320,000 compounds, 0.96% hits; AID 488896, 2010;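 active = mean replicate inhibition of at least 70% and a set share of replicates each scoring 70 or more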
Target sequence (Q61009 whole entry, looked up): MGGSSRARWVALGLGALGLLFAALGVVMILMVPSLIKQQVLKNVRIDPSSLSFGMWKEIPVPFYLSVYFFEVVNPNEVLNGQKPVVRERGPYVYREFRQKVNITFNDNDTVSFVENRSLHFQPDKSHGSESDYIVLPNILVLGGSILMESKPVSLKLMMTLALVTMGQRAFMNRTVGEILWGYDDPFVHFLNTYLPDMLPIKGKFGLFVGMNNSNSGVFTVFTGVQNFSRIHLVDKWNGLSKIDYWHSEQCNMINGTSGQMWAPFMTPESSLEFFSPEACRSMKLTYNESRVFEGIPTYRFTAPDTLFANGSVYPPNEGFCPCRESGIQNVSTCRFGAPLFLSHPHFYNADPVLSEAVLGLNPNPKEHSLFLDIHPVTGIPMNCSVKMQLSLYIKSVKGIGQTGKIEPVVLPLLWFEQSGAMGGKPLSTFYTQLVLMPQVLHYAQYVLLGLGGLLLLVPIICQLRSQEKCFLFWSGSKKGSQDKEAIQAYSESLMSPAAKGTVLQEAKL
A number is an active result. Rows were chosen to be rich in hits. Some 4.3% of all compounds tested hit in one or more screens of this group.

How did COc1ccc2cc(C(=O)N/N=C/c3sc4ccccc4c3O)ccc2c1 do in these assays?
SR-BI DiI-HDL act: inactive; CR mimetic SO: inactive; Hep lipid drop: inactive; AHR act: inactive; SMARCA2 act: inactive; SR-BI DiI inh: 96

What do the screens show for `Cc1ccc(NC(=O)CSc2nnc3ccccn23)c(Cl)c1`?
SMARCA2 act: 7.9

How did C=CCn1c(SCc2nc3ccccc3c(=O)[nH]2)nc2ccccc2c1=O do in these assays?
SR-BI DiI-HDL act: inactive; CR mimetic SO: inactive; Hep lipid drop: inactive; AHR act: 59.7; SMARCA2 act: inactive; SR-BI DiI inh: inactive

Results for CC1CCN(c2ccc(NC(=O)c3ccc([N+](=O)[O-])o3)cc2)CC1 ?
SR-BI DiI-HDL act: inactive; CR mimetic SO: inactive; AHR act: inactive; SMARCA2 act: inactive; SR-BI DiI inh: 87

Results for O=C(N/C(=C/c1ccc(Cl)cc1)c1nc2ccccc2[nH]1)c1ccco1 ?
SR-BI DiI-HDL act: inactive; CR mimetic SO: inactive; AHR act: 70.4; SMARCA2 act: inactive; SR-BI DiI inh: inactive

How did COC(=O)c1ccc(-c2ccc(/C=N/NC(=O)CC3(C)OCCCO3)o2)cc1 do in these assays?
SR-BI DiI-HDL act: inactive; CR mimetic SO: inactive; Hep lipid drop: inactive; AHR act: inactive; SMARCA2 act: 7.8; SR-BI DiI inh: inactive

How did CC1(c2ccc3ccccc3c2)NC(=O)N(CC(=O)Nc2cccc(S(=O)(=O)N3CCOCC3)c2)C1=O (configuration not stated) do in these assays?
SR-BI DiI-HDL act: inactive; CR mimetic SO: inactive; Hep lipid drop: inactive; AHR act: 49.4; SMARCA2 act: inactive; SR-BI DiI inh: inactive

How did Cc1cccc(NC(=O)CSc2nnc(SCc3ccc(Cl)cc3)s2)c1 do in these assays?
SMARCA2 act: inactive

What do the screens show for `COc1ccc(N2CCC(CNC(=O)Nc3ccc(OC)cc3OC)C2)cc1` (configuration not stated)?
SR-BI DiI-HDL act: inactive; CR mimetic SO: inactive; AHR act: inactive; SMARCA2 act: inactive; SR-BI DiI inh: 96

What do the screens show for `COc1ccc(NC(=S)Nc2cccc(C(C)=O)c2)cc1OC`?
SR-BI DiI-HDL act: inactive; CR mimetic SO: inactive; Hep lipid drop: inactive; AHR act: inactive; SMARCA2 act: inactive; SR-BI DiI inh: 73.4

How did O=C(Nc1ccc(F)cc1)c1cccnn1 do in these assays?
SR-BI DiI-HDL act: inactive; CR mimetic SO: inactive; AHR act: 51; SMARCA2 act: inactive; SR-BI DiI inh: inactive

What do the screens show for `O=C1/C(=C\c2cccc(O)c2)SC(=S)N1Cc1ccccc1`?
SR-BI DiI-HDL act: inactive; CR mimetic SO: inactive; Hep lipid drop: inactive; AHR act: inactive; SMARCA2 act: inactive; SR-BI DiI inh: inactive

What do the screens show for `COC(=O)[C@]12C[C@H](CC(=O)NCc3ccc(C)o3)C(=O)N(Cc3ccco3)C1=C[C@H](C1CCCC1)O[C@@H]2C`?
SMARCA2 act: inactive

Results for COc1ccccc1OCc1nc(C#N)c(N2CCCC2)o1 ?
SR-BI DiI-HDL act: inactive; CR mimetic SO: inactive; Hep lipid drop: inactive; AHR act: 64.5; SMARCA2 act: inactive; SR-BI DiI inh: inactive

What do the screens show for `CN(C)c1cc(N/N=C\c2ccccc2)nc(N(C)C)n1`?
SR-BI DiI-HDL act: inactive; CR mimetic SO: inactive; Hep lipid drop: inactive; AHR act: 54; SMARCA2 act: inactive; SR-BI DiI inh: inactive

What do the screens show for `Fc1cccc(Nc2nc3ccccc3n3nnnc23)c1`?
SR-BI DiI-HDL act: inactive; CR mimetic SO: inactive; AHR act: inactive; SMARCA2 act: inactive; SR-BI DiI inh: inactive

What do the screens show for `Cc1cc(C)c(C(=O)COC(=O)c2cc([N+](=O)[O-])ccc2N2CCOCC2)cc1C`?
SR-BI DiI-HDL act: inactive; CR mimetic SO: inactive; AHR act: inactive; SMARCA2 act: inactive; SR-BI DiI inh: 79

What do the screens show for `C/C(=N\Nc1ccccn1)c1ccc(Br)s1`?
CR mimetic SO: inactive; AHR act: 69.9; SMARCA2 act: inactive

How did N=C(N)c1ccc(Cl)cc1 do in these assays?
SR-BI DiI-HDL act: inactive; CR mimetic SO: inactive; Hep lipid drop: inactive; AHR act: 52; SMARCA2 act: inactive; SR-BI DiI inh: inactive

How did CC(=O)Oc1oc(-c2ccccc2)nc1C=Nc1ccc(N(C)C)cc1 do in these assays?
SR-BI DiI-HDL act: inactive; CR mimetic SO: inactive; Hep lipid drop: inactive; AHR act: inactive; SMARCA2 act: inactive; SR-BI DiI inh: inactive

How did O=S1(=O)c2ccc(Br)cc2OC[C@H](Cc2ccccc2)N1Cc1cn(Cc2ccc(Cl)cc2)nn1 do in these assays?
SMARCA2 act: inactive

How did Cc1ccc(C(F)(F)F)cc1NC(N)=S do in these assays?
SR-BI DiI-HDL act: inactive; CR mimetic SO: inactive; Hep lipid drop: inactive; AHR act: inactive; SMARCA2 act: inactive; SR-BI DiI inh: 77.4

What do the screens show for `O=C(CSc1nc2ccccc2[nH]1)Nc1nc(-c2cccc(Br)c2)cs1`?
SR-BI DiI-HDL act: inactive; CR mimetic SO: inactive; Hep lipid drop: inactive; AHR act: 65; SMARCA2 act: inactive; SR-BI DiI inh: inactive

Results for C/C(=N\NC(N)=S)c1ccc(-n2ccnc2)cc1 ?
SR-BI DiI-HDL act: inactive; CR mimetic SO: inactive; Hep lipid drop: inactive; AHR act: 113; SMARCA2 act: inactive; SR-BI DiI inh: inactive

What do the screens show for `Cc1ccccc1NC(=O)c1cccc(C(=O)Nc2ccccc2C)n1`?
SR-BI DiI-HDL act: inactive; CR mimetic SO: inactive; Hep lipid drop: inactive; AHR act: inactive; SMARCA2 act: inactive; SR-BI DiI inh: inactive

Results for Cn1cccc1C(=O)N1CCN(S(=O)(=O)c2ccc(C(C)(C)C)cc2)CC1 ?
SMARCA2 act: inactive

How did O=C(N/N=C/c1cccc([N+](=O)[O-])c1)c1cc(-c2ccccc2)nc2ccccc12 do in these assays?
SR-BI DiI-HDL act: inactive; CR mimetic SO: inactive; Hep lipid drop: inactive; AHR act: inactive; SMARCA2 act: inactive; SR-BI DiI inh: 80

How did COc1ccc(NC(=O)C/C(C)=N/NC(=O)c2cnccn2)c(OC)c1 do in these assays?
SR-BI DiI-HDL act: inactive; CR mimetic SO: inactive; Hep lipid drop: inactive; AHR act: inactive; SMARCA2 act: inactive; SR-BI DiI inh: inactive

How did Cc1cc(N2CCCC2)ccc1/C=C1\NC(=S)N(C)C1=O do in these assays?
SR-BI DiI-HDL act: inactive; CR mimetic SO: inactive; Hep lipid drop: inactive; AHR act: 50.6; SMARCA2 act: inactive; SR-BI DiI inh: inactive

Results for NC1=C(Br)C(=O)c2ccccc2C1=O ?
SR-BI DiI-HDL act: inactive; CR mimetic SO: inactive; Hep lipid drop: inactive; AHR act: inactive; SMARCA2 act: inactive; SR-BI DiI inh: inactive

What do the screens show for `COc1ccc(COc2cc(-c3cccc(OC)c3)nc3ccc(NC(=O)c4ccc(Cl)cc4)cc23)cc1`?
SR-BI DiI-HDL act: inactive; CR mimetic SO: inactive; Hep lipid drop: inactive; AHR act: inactive; SMARCA2 act: inactive; SR-BI DiI inh: 73
